Reference: ChEMBL document CHEMBL1667809, “Synthesis and in vitro antibacterial activity of 7-(3-alkoxyimino-5-amino/methylaminopiperidin-1-yl)fluoroquinolone derivatives” (Bioorg Med Chem Lett, 2011)
≈ marks a conversion by molar mass, not a printed value.

Columns and labels:
Staphylococcus aureus [1] = experiment: Antibacterial activity against Staphylococcus aureus ATCC 25923 after 18 to 24 hrs by agar dilution method; type: functional
Method in brief: (§1)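 Agar dilution on Petri dishes, each inoculated with 10⁴ cfu of the strain and incubated at 35 °C for 18–24 h. MIC read as the lowest compound concentration giving no visible growth on the plate.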

Staphylococcus aureus [2] = experiment: Antibacterial activity against methicillin-sensitive Staphylococcus aureus 10-04 after 18 to 24 hrs by agar dilution method; type: functional; method in brief: as §1
Staphylococcus aureus [3] = experiment: Antibacterial activity against methicillin-resistant Staphylococcus aureus 10-05 after 18 to 24 hrs by agar dilution method; type: functional
Method in brief: (§2)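 Agar dilution on Petri dishes, each inoculated with 10⁴ cfu. Plates incubated at 35 °C for 18–24 h. MIC taken as the lowest test-compound concentration giving no visible growth on the plate. Reference drugs gemifloxacin, ciprofloxacin and levofloxacin run alongside for comparison.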

[4] = system: Staphylococcus epidermidis; experiment: Antibacterial activity against methicillin-sensitive Staphylococcus epidermidis 10-4 after 18 to 24 hrs by agar dilution method; type: functional; method in brief: as §1
[5] = system: Staphylococcus epidermidis; experiment: Antibacterial activity against methicillin-resistant Staphylococcus epidermidis 10-5 after 18 to 24 hrs by agar dilution method; type: functional; method in brief: as §2
Streptococcus pneumoniae = experiment: Antibacterial activity against Streptococcus pneumoniae 1001 after 18 to 24 hrs by agar dilution method; type: functional; method in brief: as §1
Streptococcus pyogenes = experiment: Antibacterial activity against Streptococcus hemolyticus 1002 after 18 to 24 hrs by agar dilution method; type: functional; method in brief: as §1
Escherichia coli [6] = experiment: Antibacterial activity against Escherichia coli ATCC 25922 after 18 to 24 hrs by agar dilution method; type: functional; method in brief: as §1
Escherichia coli [7] = experiment: Antibacterial activity against Escherichia coli 10-02 after 18 to 24 hrs by agar dilution method; type: functional; method in brief: as §1
Klebsiella pneumoniae = experiment: Antibacterial activity against Klebsiella pneumoniae 10-1 after 18 to 24 hrs by agar dilution method; type: functional; method in brief: as §1
Pseudomonas aeruginosa [8] = experiment: Antibacterial activity against Pseudomonas aeruginosa ATCC 27853 after 18 to 24 hrs by agar dilution method; type: functional; method in brief: as §1
Pseudomonas aeruginosa [9] = experiment: Antibacterial activity against Pseudomonas aeruginosa 10-1 after 18 to 24 hrs by agar dilution method; type: functional; method in brief: as §1
[10] = Cytotoxicity against african green monkey Vero cells after 24 hrs; type: cell-based; conditions: chlorocebus sabaeus
Method in brief: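 Vero cells exposed to graded compound concentrations for 24 h, then viability assessed; CC₅₀ derived from the viability data.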

[11] = system: Staphylococcus epidermidis; experiment: Ratio of compound MIC to GMFX MIC for methicillin-resistant Staphylococcus epidermidis 10-5; type: functional
[12] = system: Staphylococcus epidermidis; experiment: Ratio of compound MIC to LVFX MIC for methicillin-resistant Staphylococcus epidermidis 10-5; type: functional
[13] = system: Staphylococcus epidermidis; experiment: Ratio of compound MIC to CPFX MIC for methicillin-resistant Staphylococcus epidermidis 10-5; type: functional
Staphylococcus aureus [14] = experiment: Ratio of compound MIC to GMFX MIC for methicillin-sensitive Staphylococcus aureus 10-04; type: functional
Staphylococcus aureus [15] = experiment: Ratio of compound MIC to LVFX MIC for methicillin-sensitive Staphylococcus aureus 10-04; type: functional
Staphylococcus aureus [16] = experiment: Ratio of compound MIC to CPFX MIC for methicillin-sensitive Staphylococcus aureus 10-04; type: functional

Compound	MIC (Staphylococcus aureus [1])	MIC (Staphylococcus aureus [2])	MIC (Staphylococcus aureus [3])	MIC [4]	MIC [5]	MIC (Streptococcus pneumoniae)	MIC (Streptococcus pyogenes)	MIC (Escherichia coli [6])	MIC (Escherichia coli [7])	MIC (Klebsiella pneumoniae)	MIC (Pseudomonas aeruginosa [8])	MIC (Pseudomonas aeruginosa [9])	CC50 at 24 h [10]	Ratio [11]	Ratio [12]	Ratio [13]	Ratio (Staphylococcus aureus [14])	Ratio (Staphylococcus aureus [15])	Ratio (Staphylococcus aureus [16])
CO/N=C1\CC(N)CN(c2c(F)cc3c(=O)c(C(=O)O)cn(C4CC4)c3c2OC(F)F)C1 (stereo not drawn)	2 µg/mL (≈ 4.4 µM)	8 µg/mL (≈ 17.6 µM)	128 µg/mL (≈ 282 µM)	2 µg/mL (≈ 4.4 µM)	8 µg/mL (≈ 17.6 µM)	4 µg/mL (≈ 8.8 µM)	> 128 µg/mL	0.25 µg/mL (≈ 0.55 µM)	0.25 µg/mL (≈ 0.55 µM)	> 128 µg/mL	128 µg/mL (≈ 282 µM)	> 128 µg/mL	667 µM	–	–	–	–	–	–
CNC1C/C(=N\OC)CN(c2nc3c(cc2F)c(=O)c(C(=O)O)cn3C2CC2)C1 (stereo not drawn)	0.5 µg/mL (≈ 1.24 µM)	4 µg/mL (≈ 9.92 µM)	128 µg/mL (≈ 317 µM)	2 µg/mL (≈ 4.96 µM)	16 µg/mL (≈ 39.7 µM)	4 µg/mL (≈ 9.92 µM)	> 128 µg/mL	0.25 µg/mL (≈ 0.62 µM)	0.25 µg/mL (≈ 0.62 µM)	> 128 µg/mL	128 µg/mL (≈ 317 µM)	> 128 µg/mL	645 µM	–	–	–	–	–	–
CO/N=C1\CC(N)CN(c2c(F)cc3c(=O)c(C(=O)O)cn4c3c2OC[C@@H]4C)C1 (stereo partly drawn)	0.5 µg/mL (≈ 1.24 µM)	2 µg/mL (≈ 4.95 µM)	128 µg/mL (≈ 317 µM)	4 µg/mL (≈ 9.89 µM)	8 µg/mL (≈ 19.8 µM)	0.5 µg/mL (≈ 1.24 µM)	64 µg/mL (≈ 158 µM)	0.25 µg/mL (≈ 0.618 µM)	0.5 µg/mL (≈ 1.24 µM)	64 µg/mL (≈ 158 µM)	8 µg/mL (≈ 19.8 µM)	64 µg/mL (≈ 158 µM)	1000 µM	–	–	–	–	–	–
CCO/N=C1\CC(NC)CN(c2c(F)cc3c(=O)c(C(=O)O)cn(C4CC4)c3c2OC)C1 (stereo not drawn)	0.5 µg/mL (≈ 1.12 µM)	0.5 µg/mL (≈ 1.12 µM)	8 µg/mL (≈ 17.9 µM)	0.25 µg/mL (≈ 0.56 µM)	4 µg/mL (≈ 8.96 µM)	1 µg/mL (≈ 2.24 µM)	128 µg/mL (≈ 287 µM)	0.25 µg/mL (≈ 0.56 µM)	0.25 µg/mL (≈ 0.56 µM)	128 µg/mL (≈ 287 µM)	128 µg/mL (≈ 287 µM)	128 µg/mL (≈ 287 µM)	1520 µM	2	2	4	4	4	4
O=C(O)c1cn(C2CC2)c2cc(N3CCNCC3)c(F)cc2c1=O [CIPROFLOXACIN]	0.25 µg/mL (≈ 0.754 µM)	–	64 µg/mL (≈ 193 µM)	1 µg/mL (≈ 3.02 µM)	16 µg/mL (≈ 48.3 µM)	0.03 µg/mL (≈ 0.0905 µM)	64 µg/mL (≈ 193 µM)	–	–	32 µg/mL (≈ 96.6 µM)	32 µg/mL (≈ 96.6 µM)	1 µg/mL (≈ 3.02 µM)	–	–	–	–	–	–	–
CCn1cc(C(=O)O)c(=O)c2cc(F)c(N3C/C(=N/OC)CC(N)C3)c(F)c21 (stereo not drawn)	0.25 µg/mL (≈ 0.634 µM)	0.25 µg/mL (≈ 0.634 µM)	32 µg/mL (≈ 81.1 µM)	16 µg/mL (≈ 40.6 µM)	16 µg/mL (≈ 40.6 µM)	0.5 µg/mL (≈ 1.27 µM)	128 µg/mL (≈ 325 µM)	0.25 µg/mL (≈ 0.634 µM)	0.25 µg/mL (≈ 0.634 µM)	> 128 µg/mL	8 µg/mL (≈ 20.3 µM)	> 128 µg/mL	913 µM	–	–	–	–	4	4
CCO/N=C1\CC(NC)CN(c2c(F)cc3c(=O)c(C(=O)O)cn(C4CC4)c3c2F)C1 (stereo not drawn)	0.5 µg/mL (≈ 1.15 µM)	0.25 µg/mL (≈ 0.575 µM)	4 µg/mL (≈ 9.21 µM)	0.5 µg/mL (≈ 1.15 µM)	2 µg/mL (≈ 4.6 µM)	1 µg/mL (≈ 2.3 µM)	128 µg/mL (≈ 295 µM)	0.25 µg/mL (≈ 0.575 µM)	0.5 µg/mL (≈ 1.15 µM)	> 128 µg/mL	128 µg/mL (≈ 295 µM)	> 128 µg/mL	1010 µM	2	2	–	4	4	4
CCO/N=C1\CC(N)CN(c2c(F)cc3c(=O)c(C(=O)O)cn(C4CC4)c3c2OC(F)F)C1 (stereo not drawn)	0.5 µg/mL (≈ 1.07 µM)	0.25 µg/mL (≈ 0.534 µM)	4 µg/mL (≈ 8.54 µM)	0.25 µg/mL (≈ 0.534 µM)	1 µg/mL (≈ 2.13 µM)	1 µg/mL (≈ 2.13 µM)	128 µg/mL (≈ 273 µM)	0.25 µg/mL (≈ 0.534 µM)	0.25 µg/mL (≈ 0.534 µM)	> 128 µg/mL	128 µg/mL (≈ 273 µM)	> 128 µg/mL	1520 µM	2	2	–	4	4	4
